The structures appear in SMILES notation. Converted amounts (≈) assume the structure as drawn.

The test system of data set [1] is Rattus norvegicus. The data set can be described thus: Intrinsic clearance in iv dosed rat. The data set is classed as ADME, organism-based. Conditions: in vivo; call rule not given here.
In data set [2] the target is Matrix metalloproteinase-14 (Homo sapiens, UniProt P50281). In words: Inhibition of human recombinant GST-tagged MMP14 using Cy3-PLGLK(Cy5Q)AR-NH2 as substrate after 40 mins by spectrofluorimetry.
Data set [3] concerns the target Matrix metalloproteinase-9 (Homo sapiens, UniProt P14780). The data set can be described thus: Inhibition of human recombinant MMP9 using Cy3-PLGLK(Cy5Q)AR-NH2 as substrate after 40 mins by spectrofluorimetry.
The target in data set [4] is Stromelysin-2 (Homo sapiens, UniProt P09238). In words: Inhibition of human recombinant MMP10 using Cy3-PLGLK(Cy5Q)AR-NH2 as substrate after 40 mins by spectrofluorimetry.
The target of data set [5] is Stromelysin-1 (Homo sapiens, UniProt P08254). The data set can be described thus: Inhibition of human recombinant MMP3 using Cy3-PLGLK(Cy5Q)AR-NH2 as substrate after 40 mins by spectrofluorimetry. Put shortly:
(§1)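 Human recombinant pro-enzymes were activated with 1 mM APMA at 37 °C, for 2 h (MMP-1) or 18 h (MMP-3). Reactions were stopped with EDTA and read at […] nm. Activity was scaled to no-inhibitor and EDTA controls, and IC50 obtained by iterative fitting.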

The nature of data set [6]: Inhibition of cytochrome P450 (unknown origin). Format: ADME. Conditions: human.
The target in data set [7] is Neutrophil collagenase (Homo sapiens, UniProt P22894). The data set can be described thus: Inhibition of human recombinant MMP8 using Cy3-PLGLK(Cy5Q)AR-NH2 as substrate after 40 mins by spectrofluorimetry.
In data set [8] the target is Voltage-gated inwardly rectifying potassium channel KCNH2 (Homo sapiens, UniProt Q12809). The data set can be described thus: Inhibition of human ERG.
A short description of data set [9]: Solubility of the compound in Britton-Robinson buffer at pH 7. The data set is classed as physicochemical.
Data set [10] can be described thus: Apparent permeability in human Caco2 cells. Conditions: Caco-2. The data set is classed as ADME, cell-based.
The target in data set [11] is T1, Interstitial collagenase (Homo sapiens, UniProt P03956).
T1 sequence (P03956 whole entry): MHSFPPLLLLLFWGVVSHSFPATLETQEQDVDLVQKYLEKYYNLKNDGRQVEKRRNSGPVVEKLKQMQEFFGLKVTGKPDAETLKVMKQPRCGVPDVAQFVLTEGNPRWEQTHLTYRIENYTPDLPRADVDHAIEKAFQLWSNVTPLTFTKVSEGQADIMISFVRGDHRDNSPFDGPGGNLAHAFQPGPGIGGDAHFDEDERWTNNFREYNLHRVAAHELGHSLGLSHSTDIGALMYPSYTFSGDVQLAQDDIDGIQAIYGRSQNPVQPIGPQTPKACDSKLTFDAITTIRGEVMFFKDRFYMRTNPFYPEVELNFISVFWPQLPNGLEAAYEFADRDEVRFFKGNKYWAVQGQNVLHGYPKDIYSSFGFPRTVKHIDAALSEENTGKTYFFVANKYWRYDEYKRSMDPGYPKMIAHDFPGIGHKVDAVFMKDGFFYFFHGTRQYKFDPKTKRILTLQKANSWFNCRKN
The data set can be described thus: Inhibition of human recombinant MMP1 using Cy3-PLGLK(Cy5Q)AR-NH2 as substrate after 40 mins by spectrofluorimetry. A digest of the protocol:
as §1

For data set [12], the target named is 72 kDa type IV collagenase (Homo sapiens, UniProt P08253). The data set can be described thus: Inhibition of human recombinant MMP2 using Cy3-PLGLK(Cy5Q)AR-NH2 as substrate after 40 mins by spectrofluorimetry.
In data set [13] the target is Disintegrin and metalloproteinase domain-containing protein 17 (Homo sapiens, UniProt P78536). In words: Inhibition of human recombinant TACE using Cy3-PLAQAV(Cy5Q-L-2,3-diaminopropionic acid)-RSSSRNH2 as substrate after 40 mins by spectrofluorimetry.
Data set [14] concerns the target Collagenase 3 (Homo sapiens, UniProt P45452). In words: Inhibition of human recombinant MMP13 using Cy3-PLGLK(Cy5Q)AR-NH2 as substrate after 40 mins by spectrofluorimetry.
Data set [15] deals with T2, Matrilysin (Homo sapiens, UniProt P09237).
T2 sequence (P09237 whole entry): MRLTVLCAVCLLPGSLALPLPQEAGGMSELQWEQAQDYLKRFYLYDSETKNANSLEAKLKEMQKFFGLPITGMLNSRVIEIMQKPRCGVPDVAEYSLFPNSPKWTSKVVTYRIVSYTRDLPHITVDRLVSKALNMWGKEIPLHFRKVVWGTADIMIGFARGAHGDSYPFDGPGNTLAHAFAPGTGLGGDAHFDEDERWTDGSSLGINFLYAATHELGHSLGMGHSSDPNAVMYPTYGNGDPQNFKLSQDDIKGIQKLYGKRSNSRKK
In words: Inhibition of human recombinant MMP7 using Cy3-PLGLK(Cy5Q)AR-NH2 as substrate after 40 mins by spectrofluorimetry.

The subject of data set [16] is Liver microsome. The data set can be described thus: Metabolic stability in rat liver microsomes. Format: ADME. A digest of the protocol:
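The free acid was incubated with hepatic microsomes of each species. Stability is reported as clearance in μL/min/mg microsomal protein.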

A short description of data set [17]: Solubility of the compound in water. Format: physicochemical. Particulars: buffer.

Chain of Voltage-gated inwardly rectifying potassium channel KCNH2 (Q12809 whole entry): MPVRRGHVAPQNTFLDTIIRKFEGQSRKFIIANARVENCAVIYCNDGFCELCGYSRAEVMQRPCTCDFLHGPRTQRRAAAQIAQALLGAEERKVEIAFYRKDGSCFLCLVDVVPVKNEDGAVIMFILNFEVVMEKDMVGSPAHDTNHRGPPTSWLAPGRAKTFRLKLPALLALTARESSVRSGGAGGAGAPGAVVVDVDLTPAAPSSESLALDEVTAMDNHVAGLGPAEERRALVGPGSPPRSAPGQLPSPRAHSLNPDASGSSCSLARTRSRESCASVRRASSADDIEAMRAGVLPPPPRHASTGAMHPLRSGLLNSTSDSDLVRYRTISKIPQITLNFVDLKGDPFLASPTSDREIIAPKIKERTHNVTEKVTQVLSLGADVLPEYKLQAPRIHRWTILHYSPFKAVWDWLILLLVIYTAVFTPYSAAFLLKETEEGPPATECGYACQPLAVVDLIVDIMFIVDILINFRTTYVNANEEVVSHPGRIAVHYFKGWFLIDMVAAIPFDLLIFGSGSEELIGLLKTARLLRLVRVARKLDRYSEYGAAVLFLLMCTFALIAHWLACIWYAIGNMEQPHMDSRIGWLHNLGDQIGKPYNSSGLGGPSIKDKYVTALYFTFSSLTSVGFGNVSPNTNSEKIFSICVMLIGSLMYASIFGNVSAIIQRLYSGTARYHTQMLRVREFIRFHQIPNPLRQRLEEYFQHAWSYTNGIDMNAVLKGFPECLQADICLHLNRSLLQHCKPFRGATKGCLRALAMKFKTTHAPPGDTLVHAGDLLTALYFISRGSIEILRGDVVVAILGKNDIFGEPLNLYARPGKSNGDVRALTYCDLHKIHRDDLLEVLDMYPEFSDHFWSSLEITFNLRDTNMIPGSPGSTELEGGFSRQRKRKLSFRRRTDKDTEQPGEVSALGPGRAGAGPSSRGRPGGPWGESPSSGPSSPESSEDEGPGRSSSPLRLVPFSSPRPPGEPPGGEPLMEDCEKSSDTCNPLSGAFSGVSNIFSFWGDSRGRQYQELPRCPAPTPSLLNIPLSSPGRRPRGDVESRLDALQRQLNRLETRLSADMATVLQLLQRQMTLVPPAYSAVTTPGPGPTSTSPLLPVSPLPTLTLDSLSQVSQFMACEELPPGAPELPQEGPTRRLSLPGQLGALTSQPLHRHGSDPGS
Chain of Neutrophil collagenase (P22894 whole entry): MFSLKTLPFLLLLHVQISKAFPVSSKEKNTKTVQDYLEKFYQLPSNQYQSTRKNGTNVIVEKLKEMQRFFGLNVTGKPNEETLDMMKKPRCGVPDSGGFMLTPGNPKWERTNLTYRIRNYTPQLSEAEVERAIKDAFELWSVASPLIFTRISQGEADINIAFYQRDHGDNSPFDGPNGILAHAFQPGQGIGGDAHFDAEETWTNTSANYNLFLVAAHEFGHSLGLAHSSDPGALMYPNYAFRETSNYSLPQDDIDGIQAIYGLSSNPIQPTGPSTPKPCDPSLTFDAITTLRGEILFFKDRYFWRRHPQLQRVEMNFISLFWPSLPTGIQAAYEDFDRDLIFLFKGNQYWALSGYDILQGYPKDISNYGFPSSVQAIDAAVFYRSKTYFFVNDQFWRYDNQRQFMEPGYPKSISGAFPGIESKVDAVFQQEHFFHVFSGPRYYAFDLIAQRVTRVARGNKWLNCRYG
Chain of Matrix metalloproteinase-9 (P14780 whole entry): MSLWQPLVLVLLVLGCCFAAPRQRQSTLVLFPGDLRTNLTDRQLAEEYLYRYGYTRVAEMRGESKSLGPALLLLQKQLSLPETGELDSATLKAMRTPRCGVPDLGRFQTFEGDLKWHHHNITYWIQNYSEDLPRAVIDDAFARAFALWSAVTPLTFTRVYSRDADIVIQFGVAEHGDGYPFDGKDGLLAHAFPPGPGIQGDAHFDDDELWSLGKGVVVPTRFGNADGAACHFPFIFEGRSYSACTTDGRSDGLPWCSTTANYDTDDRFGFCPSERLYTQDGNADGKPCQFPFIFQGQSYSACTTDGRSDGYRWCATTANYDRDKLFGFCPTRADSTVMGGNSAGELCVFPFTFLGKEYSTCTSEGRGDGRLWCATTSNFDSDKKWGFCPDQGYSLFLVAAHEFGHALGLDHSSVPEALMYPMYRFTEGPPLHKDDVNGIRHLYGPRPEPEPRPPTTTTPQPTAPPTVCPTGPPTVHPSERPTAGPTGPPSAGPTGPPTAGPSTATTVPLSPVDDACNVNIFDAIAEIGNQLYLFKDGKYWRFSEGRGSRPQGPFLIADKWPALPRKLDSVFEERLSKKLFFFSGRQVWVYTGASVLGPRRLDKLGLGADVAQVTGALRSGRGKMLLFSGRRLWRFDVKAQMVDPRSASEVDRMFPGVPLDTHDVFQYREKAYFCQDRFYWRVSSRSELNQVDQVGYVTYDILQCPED
Chain of Disintegrin and metalloproteinase domain-containing protein 17 (P78536 whole entry, the tested form may be a part): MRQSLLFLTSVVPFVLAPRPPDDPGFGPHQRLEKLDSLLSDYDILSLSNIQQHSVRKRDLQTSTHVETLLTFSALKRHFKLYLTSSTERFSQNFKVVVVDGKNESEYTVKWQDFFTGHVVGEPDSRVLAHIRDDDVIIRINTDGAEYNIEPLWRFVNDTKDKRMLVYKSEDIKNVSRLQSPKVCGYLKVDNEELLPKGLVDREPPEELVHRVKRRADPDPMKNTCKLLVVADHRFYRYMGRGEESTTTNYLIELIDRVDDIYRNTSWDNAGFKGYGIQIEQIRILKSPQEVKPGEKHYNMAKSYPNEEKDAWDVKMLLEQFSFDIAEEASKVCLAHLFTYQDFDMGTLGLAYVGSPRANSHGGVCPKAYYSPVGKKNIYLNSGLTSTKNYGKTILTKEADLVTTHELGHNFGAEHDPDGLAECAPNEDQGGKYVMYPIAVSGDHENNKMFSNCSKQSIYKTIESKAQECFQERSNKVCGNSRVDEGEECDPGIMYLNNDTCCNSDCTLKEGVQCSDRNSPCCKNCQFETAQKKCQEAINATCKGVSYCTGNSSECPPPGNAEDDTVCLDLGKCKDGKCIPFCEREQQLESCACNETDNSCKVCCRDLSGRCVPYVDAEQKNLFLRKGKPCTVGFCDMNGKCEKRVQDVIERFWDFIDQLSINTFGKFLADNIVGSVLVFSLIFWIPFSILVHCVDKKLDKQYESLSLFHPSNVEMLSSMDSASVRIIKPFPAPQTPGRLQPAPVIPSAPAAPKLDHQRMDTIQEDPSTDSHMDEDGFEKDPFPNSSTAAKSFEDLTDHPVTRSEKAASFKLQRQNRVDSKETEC
Chain of Stromelysin-1 (P08254 whole entry): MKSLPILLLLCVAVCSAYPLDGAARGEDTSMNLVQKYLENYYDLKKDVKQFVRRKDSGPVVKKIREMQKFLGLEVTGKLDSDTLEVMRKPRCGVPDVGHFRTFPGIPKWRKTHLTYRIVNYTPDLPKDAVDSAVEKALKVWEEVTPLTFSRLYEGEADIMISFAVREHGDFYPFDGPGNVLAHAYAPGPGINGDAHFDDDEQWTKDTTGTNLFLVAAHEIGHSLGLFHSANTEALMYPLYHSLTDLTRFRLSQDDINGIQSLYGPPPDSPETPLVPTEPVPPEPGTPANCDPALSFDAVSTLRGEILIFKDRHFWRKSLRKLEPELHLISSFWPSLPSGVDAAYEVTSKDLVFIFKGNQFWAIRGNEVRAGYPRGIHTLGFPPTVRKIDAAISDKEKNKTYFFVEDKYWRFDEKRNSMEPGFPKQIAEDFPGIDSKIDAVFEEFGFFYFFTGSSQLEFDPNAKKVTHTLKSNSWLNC
Chain of Stromelysin-2 (P09238 whole entry): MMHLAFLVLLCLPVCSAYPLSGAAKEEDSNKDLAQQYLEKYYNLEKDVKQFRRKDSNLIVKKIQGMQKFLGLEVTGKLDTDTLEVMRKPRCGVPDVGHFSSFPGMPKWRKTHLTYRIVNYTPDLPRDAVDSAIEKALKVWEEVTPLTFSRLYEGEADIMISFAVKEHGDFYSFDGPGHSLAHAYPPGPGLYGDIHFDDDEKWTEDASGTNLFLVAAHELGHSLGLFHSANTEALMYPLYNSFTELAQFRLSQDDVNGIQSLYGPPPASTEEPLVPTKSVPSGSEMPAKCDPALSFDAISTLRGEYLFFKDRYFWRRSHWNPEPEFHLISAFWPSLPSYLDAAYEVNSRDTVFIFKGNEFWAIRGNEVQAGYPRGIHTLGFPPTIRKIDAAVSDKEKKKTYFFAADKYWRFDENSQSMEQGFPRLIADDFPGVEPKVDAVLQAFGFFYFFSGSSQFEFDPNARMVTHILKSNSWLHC
Chain of 72 kDa type IV collagenase (P08253 whole entry, the tested form may be a part): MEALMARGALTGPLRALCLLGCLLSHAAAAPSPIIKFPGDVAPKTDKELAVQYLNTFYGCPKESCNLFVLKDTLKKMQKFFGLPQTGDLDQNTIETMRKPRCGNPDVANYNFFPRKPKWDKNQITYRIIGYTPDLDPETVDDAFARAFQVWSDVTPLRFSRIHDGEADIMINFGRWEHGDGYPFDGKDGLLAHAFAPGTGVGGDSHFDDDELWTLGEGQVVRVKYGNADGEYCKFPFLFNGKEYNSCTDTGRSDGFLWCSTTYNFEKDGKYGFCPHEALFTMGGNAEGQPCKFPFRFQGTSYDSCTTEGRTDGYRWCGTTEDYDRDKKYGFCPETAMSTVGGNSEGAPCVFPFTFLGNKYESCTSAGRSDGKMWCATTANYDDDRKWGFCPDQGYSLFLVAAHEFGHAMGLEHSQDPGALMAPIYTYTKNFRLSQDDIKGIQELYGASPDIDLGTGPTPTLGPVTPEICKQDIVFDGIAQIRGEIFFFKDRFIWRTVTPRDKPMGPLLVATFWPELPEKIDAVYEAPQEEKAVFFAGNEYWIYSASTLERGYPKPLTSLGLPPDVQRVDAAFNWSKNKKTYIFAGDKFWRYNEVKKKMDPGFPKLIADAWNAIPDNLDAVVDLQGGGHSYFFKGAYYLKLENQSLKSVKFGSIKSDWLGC

As to `COc1cccc(CNC(=O)c2nc3ccc(F)c(OCCc4ccc(C(=O)O)cc4)c3c(=O)[nH]2)c1`, in data set [1], the CL amounted to 28.3 mL/min/kg. For the same molecule, the half-maximal inhibitory concentration (IC50) in data set [2] is over 10 µM; in data set [3] it was over 10 µM; in [4], 0.16 µM; in [5] it was 4 µM; in data set [7], 0.72 µM; in data set [11] it was over 10 µM. Besides, the IC50 is 5.3 µM in data set [12], over 10 µM in data set [13], 3.9 pM in data set [14] and over 10 µM in data set [15]. Also, the “inhibition (INH)” value in data set [6] and in data set [8] was “Not Active” throughout. In addition, the solubility was 0.7 µg/mL (≈ 1.42 µM) in [9] and “Insoluble” in data set [17]. The Papp in data set [10] came out at 4.77 ×10⁻⁶ cm/s. The molecule further displayed a Microsomal clearance in [16] of 70 µL/min/mg.

These data come from ChEMBL document CHEMBL3352689 (J Med Chem, 2014).
